# Measured values from ChEMBL document CHEMBL1144747, “(Phenylpiperazinyl-butyl)oxindoles as selective 5-HT7 receptor antagonists” (J Med Chem, 2008).
# Key:
# [1] = target: T1, 5-hydroxytryptamine receptor 7 (Homo sapiens, UniProt P34969); experiment: Displacement of [3H]LSD from human recombinant 5HT7 receptor expressed in CHO cells; assay type: cell-based; settings: read-out: Ki
# In short: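 Cloned human 5-HT7 receptor from CHO cells, labelled with [3H]LSD; nonspecific binding with 25 µM clozapine. Stopped by filtration on PEI-soaked GF/C filters, then scintillation counting. Ki from two displacement curves of nine concentrations each, run in triplicate.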
# [2] = target: T2, 5-hydroxytryptamine receptor 1A (Rattus norvegicus) (UniProt P19327); experiment: Displacement of [3H]8-OH-DPAT from 5HT1A receptor in rat frontal cortex membrane at 0.1 uM; assay type: cell membranes
# T2 sequence (whole entry): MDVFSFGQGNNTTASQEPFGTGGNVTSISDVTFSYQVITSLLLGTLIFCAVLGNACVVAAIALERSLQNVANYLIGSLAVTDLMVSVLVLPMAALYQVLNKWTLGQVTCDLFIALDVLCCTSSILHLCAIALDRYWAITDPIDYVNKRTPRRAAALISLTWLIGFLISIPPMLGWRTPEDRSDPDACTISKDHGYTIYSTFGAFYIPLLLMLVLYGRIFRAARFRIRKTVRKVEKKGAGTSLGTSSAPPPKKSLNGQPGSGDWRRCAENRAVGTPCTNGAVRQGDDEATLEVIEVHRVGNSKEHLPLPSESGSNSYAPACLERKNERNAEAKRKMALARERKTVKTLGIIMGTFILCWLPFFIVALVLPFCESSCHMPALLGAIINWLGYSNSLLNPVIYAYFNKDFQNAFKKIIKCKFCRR
# In short: (§1)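 Rat tissue homogenized in 50 mM Tris-HCl pH 7.7, washed by repeated 40000g spins with a 10 min 37 °C incubation. Buffer: Tris-HCl, 6.66 mM CaCl2, 16.66 µM pargyline, 0.166% ascorbate. Labelled with 1.5 nM [3H]8-OH-DPAT, 45 min at 25 °C; nonspecific with 10 µM 5-HT. GF/B filtration, then scintillation counting; percent inhibition.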
# [3] = target: T2, 5-hydroxytryptamine receptor 1A (Rattus norvegicus); experiment: Displacement of [3H]8-OH-DPAT from 5HT1A receptor in rat frontal cortex membrane at 10 nM; assay type: cell membranes; in short: as §1
# Rattus norvegicus = experiment: Anxiolytic activity in ip dosed Wistar rat assessed as number of punished licks for 5 mins by conflict drinking test; assay type: functional; settings: read-out: MED
# In short: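 Modified Vogel test in male Wistar rats, 160–180 g, water-deprived 48 h and fasted 24 h. Dosed ip 30 min before test. After a 30 s free-drinking period, 600 µA, 0.6 s shocks came through the spout every 20 licks over 5 min. Punished licks counted; minimal effective dose reported.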
# [4] = target: T3, 5-hydroxytryptamine receptor 1A (Rattus norvegicus, UniProt P19327); experiment: Inhibition of 5HT1A receptor in rat frontal cortex membrane; assay type: cell membranes; in short: as §1
# T3 sequence (P19327 whole entry): T2 sequence (whole entry)
# [5] = target: 5-hydroxytryptamine receptor 2A (Homo sapiens, UniProt P28223); experiment: Inhibition of 5HT2A receptor
# [6] = target: T4, 5-hydroxytryptamine receptor 2C (Homo sapiens, UniProt P28335); experiment: Inhibition of 5HT2C receptor
# T4 sequence (P28335 whole entry): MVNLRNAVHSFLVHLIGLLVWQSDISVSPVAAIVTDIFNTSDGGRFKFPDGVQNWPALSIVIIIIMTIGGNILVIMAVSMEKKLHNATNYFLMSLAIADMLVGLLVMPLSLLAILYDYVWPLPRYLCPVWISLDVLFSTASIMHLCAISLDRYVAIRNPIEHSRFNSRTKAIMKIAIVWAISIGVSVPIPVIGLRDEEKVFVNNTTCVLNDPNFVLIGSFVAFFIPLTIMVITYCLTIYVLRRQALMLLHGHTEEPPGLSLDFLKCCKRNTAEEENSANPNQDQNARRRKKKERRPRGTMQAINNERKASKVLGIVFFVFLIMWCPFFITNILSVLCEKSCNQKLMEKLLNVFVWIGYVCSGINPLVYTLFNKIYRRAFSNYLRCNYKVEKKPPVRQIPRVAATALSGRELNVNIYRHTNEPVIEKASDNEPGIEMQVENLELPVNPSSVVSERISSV
# [7] = target: 5-hydroxytryptamine receptor 6 (Homo sapiens, UniProt P50406); experiment: Inhibition of 5HT6 receptor
# [8] = target: T5, Alpha-1A adrenergic receptor (Homo sapiens, UniProt P35348); experiment: Inhibition of adrenergic alpha-1 receptor
# T5 sequence (P35348 whole entry): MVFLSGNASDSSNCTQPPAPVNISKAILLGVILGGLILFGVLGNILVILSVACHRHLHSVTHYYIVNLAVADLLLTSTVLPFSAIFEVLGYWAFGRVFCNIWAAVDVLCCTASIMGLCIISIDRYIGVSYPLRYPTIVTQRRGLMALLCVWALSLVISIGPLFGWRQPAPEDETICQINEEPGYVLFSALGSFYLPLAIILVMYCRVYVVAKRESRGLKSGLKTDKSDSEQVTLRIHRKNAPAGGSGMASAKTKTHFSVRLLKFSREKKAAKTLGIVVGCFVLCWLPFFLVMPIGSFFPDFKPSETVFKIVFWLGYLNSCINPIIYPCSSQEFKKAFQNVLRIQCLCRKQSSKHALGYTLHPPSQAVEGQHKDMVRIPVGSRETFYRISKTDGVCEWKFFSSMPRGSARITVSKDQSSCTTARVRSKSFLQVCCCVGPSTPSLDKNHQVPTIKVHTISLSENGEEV
# D(1A) dopamine receptor = D(1A) dopamine receptor (Homo sapiens, UniProt P21728); experiment: Inhibition of dopamine D1 receptor
# D(2) dopamine receptor = D(2) dopamine receptor (Homo sapiens, UniProt P14416); experiment: Inhibition of dopamine D2 receptor
# [9] = target: T1, 5-hydroxytryptamine receptor 7; experiment: Antagonist activity at human 5HT7A receptor expressed in CHO cells assessed as inhibition of […]-induced cAMP elevation at 10 nM administered before […] challenge; assay type: functional, cell-based; design: scale not given: the % may be the effect or the level left
# In short: (§2)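 CHO cells stably expressing human 5-HT7A, cultured in F12:DMEM with 5% FCS, seeded 24 h ahead. Compounds from 1 mM DMSO stock (final DMSO 0.1%) preincubated 10 min, then 20 min with 10 nM 5-CT at 37 °C. Cells lysed, cAMP by EIA, normalized to BCA protein. The 5-CT-induced level is taken as 100%; six independent experiments.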
# [10] = target: T1, 5-hydroxytryptamine receptor 7; experiment: Antagonist activity at human 5HT7A receptor expressed in CHO cells assessed as inhibition of […]-induced cAMP elevation at 1 uM; assay type: functional, cell-based; design: scale not given: the % may be the effect or the level left; in short: as §2
# [11] = Oral bioavailability in rat; assay type: ADME, organism-based; settings: in vivo
# Mus musculus = experiment: Anxiolytic activity in ip dosed NMRI mouse assessed as behavioral activity for 5 mins by light dark assay; assay type: functional; settings: read-out: MED
# In short: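 Male NMRI mice, 25–33 g, kept in a dark room and dosed ip 30 min before test, then placed in the centre of the lit area. Over 5 min, time in each area, transitions, and horizontal and vertical activity were recorded. Minimal effective dose by one-way ANOVA with Duncan's test.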
# Chain of 5-hydroxytryptamine receptor 2A (P28223 whole entry): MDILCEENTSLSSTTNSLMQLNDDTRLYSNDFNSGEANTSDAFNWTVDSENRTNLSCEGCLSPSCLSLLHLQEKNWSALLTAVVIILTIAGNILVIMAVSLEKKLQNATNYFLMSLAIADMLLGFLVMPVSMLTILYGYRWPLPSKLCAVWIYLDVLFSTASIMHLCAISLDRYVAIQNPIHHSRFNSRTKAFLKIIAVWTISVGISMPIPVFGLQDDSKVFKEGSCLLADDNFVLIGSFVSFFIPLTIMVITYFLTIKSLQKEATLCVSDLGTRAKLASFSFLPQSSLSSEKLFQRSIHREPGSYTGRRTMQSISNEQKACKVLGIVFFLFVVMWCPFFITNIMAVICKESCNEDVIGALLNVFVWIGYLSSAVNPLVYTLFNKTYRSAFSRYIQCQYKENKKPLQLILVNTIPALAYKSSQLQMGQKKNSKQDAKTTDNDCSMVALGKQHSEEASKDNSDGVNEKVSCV
# Chain of 5-hydroxytryptamine receptor 6 (P50406 whole entry): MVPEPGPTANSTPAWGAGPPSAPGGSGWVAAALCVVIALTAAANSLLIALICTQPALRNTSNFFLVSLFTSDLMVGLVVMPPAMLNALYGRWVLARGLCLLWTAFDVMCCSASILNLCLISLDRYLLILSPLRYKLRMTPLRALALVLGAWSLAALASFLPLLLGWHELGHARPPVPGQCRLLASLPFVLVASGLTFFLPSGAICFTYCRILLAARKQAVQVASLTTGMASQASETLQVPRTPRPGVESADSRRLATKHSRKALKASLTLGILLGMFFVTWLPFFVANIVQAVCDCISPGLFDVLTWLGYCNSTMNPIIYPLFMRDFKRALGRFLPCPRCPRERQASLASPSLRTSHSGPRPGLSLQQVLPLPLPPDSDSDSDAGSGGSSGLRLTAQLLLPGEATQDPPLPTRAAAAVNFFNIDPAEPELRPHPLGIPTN
# Chain of D(2) dopamine receptor (P14416 whole entry): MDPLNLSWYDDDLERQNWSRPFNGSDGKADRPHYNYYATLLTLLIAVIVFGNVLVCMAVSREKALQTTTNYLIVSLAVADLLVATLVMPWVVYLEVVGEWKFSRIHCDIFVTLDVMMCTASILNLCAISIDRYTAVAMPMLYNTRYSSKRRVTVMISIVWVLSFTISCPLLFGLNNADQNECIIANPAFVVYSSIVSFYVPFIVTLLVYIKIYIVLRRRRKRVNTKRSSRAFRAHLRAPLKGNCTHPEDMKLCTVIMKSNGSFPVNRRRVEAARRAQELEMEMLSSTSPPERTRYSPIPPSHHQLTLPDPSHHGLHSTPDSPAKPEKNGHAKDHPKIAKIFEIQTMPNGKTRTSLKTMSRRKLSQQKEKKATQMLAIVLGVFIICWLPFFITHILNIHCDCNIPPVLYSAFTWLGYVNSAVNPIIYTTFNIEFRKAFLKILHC
# Chain of D(1A) dopamine receptor (P21728 whole entry): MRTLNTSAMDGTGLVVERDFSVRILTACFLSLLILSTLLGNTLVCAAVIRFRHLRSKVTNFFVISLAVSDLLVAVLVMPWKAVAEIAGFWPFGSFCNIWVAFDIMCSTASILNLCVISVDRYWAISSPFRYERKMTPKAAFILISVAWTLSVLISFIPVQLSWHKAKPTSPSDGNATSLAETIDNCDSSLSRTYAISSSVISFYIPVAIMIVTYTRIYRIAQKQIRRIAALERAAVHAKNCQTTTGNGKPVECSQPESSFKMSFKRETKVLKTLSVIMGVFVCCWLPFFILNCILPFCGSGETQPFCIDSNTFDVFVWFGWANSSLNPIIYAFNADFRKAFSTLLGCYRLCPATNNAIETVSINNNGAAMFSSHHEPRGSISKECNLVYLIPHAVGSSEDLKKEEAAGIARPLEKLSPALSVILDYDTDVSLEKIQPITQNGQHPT
# T1 sequence (P34969 whole entry): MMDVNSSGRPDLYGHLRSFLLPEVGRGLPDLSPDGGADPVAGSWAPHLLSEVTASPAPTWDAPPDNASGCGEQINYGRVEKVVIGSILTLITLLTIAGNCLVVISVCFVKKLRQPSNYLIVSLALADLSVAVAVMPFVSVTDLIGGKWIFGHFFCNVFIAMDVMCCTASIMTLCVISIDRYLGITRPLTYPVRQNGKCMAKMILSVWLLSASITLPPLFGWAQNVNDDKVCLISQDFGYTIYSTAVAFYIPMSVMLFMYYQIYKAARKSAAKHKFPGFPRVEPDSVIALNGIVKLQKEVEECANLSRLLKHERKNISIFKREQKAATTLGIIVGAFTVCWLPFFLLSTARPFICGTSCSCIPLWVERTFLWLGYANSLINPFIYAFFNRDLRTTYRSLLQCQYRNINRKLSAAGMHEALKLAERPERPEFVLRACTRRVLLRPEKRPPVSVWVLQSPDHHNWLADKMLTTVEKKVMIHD
SMILES,Ki [1] [nM],Activity [2] [%],Activity [3] [%],minimal effective dose (Rattus norvegicus) [mg/kg],Ki [4] [nM],Ki [5] [nM],Ki [6] [nM],Ki [7] [nM],Ki [8] [nM],Ki (D(1A) dopamine receptor) [nM],Ki (D(2) dopamine receptor) [nM],Activity [9] [%],Activity [10] [%],bioavailability [11] [%],minimal effective dose (Mus musculus) [mg/kg]
O=C1Nc2ccc(F)cc2C1CCCCN1CCN(c2ccccc2)CC1 (stereo not given),44,33,5,< 10,150,55,1500,1800,20,1900,330,40,> 95,,
O=C1Nc2ccc(Cl)c3c2C1(CCCCN1CC=C(c2ccc(Cl)cc2)CC1)CCC3 (stereo not given),,,,,,,,,,,,,,18,
CCC1(CCCCN2CCN(c3ccc(Cl)cc3)CC2)C(=O)Nc2cc(F)ccc21 (stereo not given),0.79,9,0,> 20,1610,19.4,358,187,71.3,3360,950,,> 95,,> 10
O=C1Nc2ccccc2C1CCCCN1CCN(c2ccc(Cl)cc2)CC1 (stereo not given),7,10,,< 2.5,1800,17.5,690,580,42,2400,960,80,> 95,,< 1
